Where “and” joins values, the source holds several entries; their conditions need not be identical. Equal values may be shown once.
Test system: U2OS
Test: Multiplex assay against U2OS
Assay type: toxicity, cell-based
Conditions: human
In short: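 Tubulin, mitochondrial-mass and membrane-permeability phenotypes are per cents of healthy-nucleus cells. Cells were gated by CellPathfinder machine learning into Hoechst high-intensity objects or normal cells, normal cells into healthy, pyknosed or fragmented nuclei, and pyknosed cells into mitotic or apoptotic. Before that, live cells stained at seeding with Hoechst33342, BioTracker Green Microtubule Cytoskeleton Dye, MitoTracker Red and Annexin V Alexa Fluor 680 were imaged on a CQ1 microscope at 37°C and 5% CO2 after compound addition.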

[1] = 12 h, 1 µM, compound concentration 1 uM
[2] = 12 h, 10 µM, compound concentration 10 uM
[3] = 24 h, 1 µM, compound concentration 1 uM
[4] = 24 h, 10 µM, compound concentration 10 uM
[5] = 48 h, 1 µM, compound concentration 1 uM
[6] = 48 h, 10 µM, compound concentration 10 uM

COc1cc(C(=O)N2CC[C@@H](O)[C@@H](N)C2)cc2nc(-c3cc4ccccc4n3CC3CC3)n(C)c12.Cl
Population Apoptotic (%) [1]: 50% and 75%
Population Fragmented Nuclei (%) [1]: 32% and 15%
Population Healthy Nuclei (%) [1]: 53% and 75%
Population Hoechst High Intensity Objects (%) [1]: 4% and 1%
Population Membrane Permeable-Phenotype (%) [1]: 38% and 20%
Population Mitochondria Different-Phenotype (%) [1]: 16% and 18%
Population Mitotic Cells (%) [1]: 50% and 25%
Population Normal (%) [1]: 95% and 98%
Population Pyknosed Nuclei (%) [1]: 14% and 8%
Population Tubulin-Different-Phenotype (%) [1]: 29% and 15%
Total Cell Count [1]: 223 and 92
Population Apoptotic (%) [2]: 68% and 56%
Population Fragmented Nuclei (%) [2]: 23% and 16%
Population Healthy Nuclei (%) [2]: 38% and 61%
Population Hoechst High Intensity Objects (%) [2]: 6% and 5%
Population Membrane Permeable-Phenotype (%) [2]: 75% and 79%
Population Mitochondria Different-Phenotype (%) [2]: 88% and 91%
Population Mitotic Cells (%) [2]: 31% and 44%
Population Normal (%) [2]: 93% and 94%
Population Pyknosed Nuclei (%) [2]: 37% and 22%
Population Tubulin-Different-Phenotype (%) [2]: 96% and 94%
Total Cell Count [2]: 208 and 120
Population Apoptotic (%) [3]: 78% and 75%
Population Fragmented Nuclei (%) [3]: 28% and 18%
Population Healthy Nuclei (%) [3]: 54% and 69%
Population Hoechst High Intensity Objects (%) [3]: 3% and 2%
Population Membrane Permeable-Phenotype (%) [3]: 19% and 17%
Population Mitochondria Different-Phenotype (%) [3]: 14% and 18%
Population Mitotic Cells (%) [3]: 21% and 25%
Population Normal (%) [3]: 96% and 97%
Population Pyknosed Nuclei (%) [3]: 17% and 11%
Population Tubulin-Different-Phenotype (%) [3]: 12% and 17%
Total Cell Count [3]: 243 and 109
Population Apoptotic (%) [4]: 84% and 71%
Population Fragmented Nuclei (%) [4]: 25% and 26%
Population Healthy Nuclei (%) [4]: 35% and 48%
Population Hoechst High Intensity Objects (%) [4]: 4%
Population Membrane Permeable-Phenotype (%) [4]: 57% and 50%
Population Mitochondria Different-Phenotype (%) [4]: 88% and 85%
Population Mitotic Cells (%) [4]: 15% and 28%
Population Normal (%) [4]: 95%
Population Pyknosed Nuclei (%) [4]: 38% and 25%
Population Tubulin-Different-Phenotype (%) [4]: 78% and 90%
Total Cell Count [4]: 222 and 133
Population Apoptotic (%) [5]: 82% and 76%
Population Fragmented Nuclei (%) [5]: 23%
Population Healthy Nuclei (%) [5]: 61%
Population Hoechst High Intensity Objects (%) [5]: 2%
Population Membrane Permeable-Phenotype (%) [5]: 9% and 17%
Population Mitochondria Different-Phenotype (%) [5]: 5% and 11%
Population Mitotic Cells (%) [5]: 17% and 23%
Population Normal (%) [5]: 97%
Population Pyknosed Nuclei (%) [5]: 15% and 14%
Population Tubulin-Different-Phenotype (%) [5]: 5% and 12%
Total Cell Count [5]: 304 and 149
Population Apoptotic (%) [6]: 88% and 92%
Population Fragmented Nuclei (%) [6]: 29% and 30%
Population Healthy Nuclei (%) [6]: 35%
Population Hoechst High Intensity Objects (%) [6]: 12% and 6%
Population Membrane Permeable-Phenotype (%) [6]: 47%
Population Mitochondria Different-Phenotype (%) [6]: 65% and 84%
Population Mitotic Cells (%) [6]: 11% and 7%
Population Normal (%) [6]: 87% and 93%
Population Pyknosed Nuclei (%) [6]: 35% and 34%
Population Tubulin-Different-Phenotype (%) [6]: 62% and 75%
Total Cell Count [6]: 232 and 131

CN(C)CCCc1cc(C(=O)Nc2ccc(-c3ccncc3)cc2)ccc1O.Cl.Cl
Population Apoptotic (%) [1]: 89% and 100%
Population Fragmented Nuclei (%) [1]: 29% and 10%
Population Healthy Nuclei (%) [1]: 60% and 75%
Population Hoechst High Intensity Objects (%) [1]: 2% and 0%
Population Membrane Permeable-Phenotype (%) [1]: 6% and 2%
Population Mitochondria Different-Phenotype (%) [1]: 0% and 1%
Population Mitotic Cells (%) [1]: 10% and 0%
Population Normal (%) [1]: 97% and 99%
Population Pyknosed Nuclei (%) [1]: 9% and 13%
Population Tubulin-Different-Phenotype (%) [1]: 3% and 0%
Total Cell Count [1]: 199 and 124
Population Apoptotic (%) [2]: 77% and 42%
Population Fragmented Nuclei (%) [2]: 28% and 24%
Population Healthy Nuclei (%) [2]: 62% and 63%
Population Hoechst High Intensity Objects (%) [2]: 4% and 1%
Population Membrane Permeable-Phenotype (%) [2]: 7% and 4%
Population Mitochondria Different-Phenotype (%) [2]: 1% and 8%
Population Mitotic Cells (%) [2]: 22% and 57%
Population Normal (%) [2]: 95% and 98%
Population Pyknosed Nuclei (%) [2]: 9% and 12%
Population Tubulin-Different-Phenotype (%) [2]: 2%
Total Cell Count [2]: 237 and 113
Population Apoptotic (%) [3]: 100% and 94%
Population Fragmented Nuclei (%) [3]: 28% and 11%
Population Healthy Nuclei (%) [3]: 65% and 77%
Population Hoechst High Intensity Objects (%) [3]: 2% and 4%
Population Membrane Permeable-Phenotype (%) [3]: 5% and 7%
Population Mitochondria Different-Phenotype (%) [3]: 2% and 5%
Population Mitotic Cells (%) [3]: 0% and 5%
Population Normal (%) [3]: 97% and 95%
Population Pyknosed Nuclei (%) [3]: 6% and 11%
Population Tubulin-Different-Phenotype (%) [3]: 3% and 5%
Total Cell Count [3]: 247 and 178
Population Apoptotic (%) [4]: 72% and 66%
Population Fragmented Nuclei (%) [4]: 28% and 21%
Population Healthy Nuclei (%) [4]: 58% and 63%
Population Hoechst High Intensity Objects (%) [4]: 4% and 0%
Population Membrane Permeable-Phenotype (%) [4]: 6% and 4%
Population Mitochondria Different-Phenotype (%) [4]: 3% and 8%
Population Mitotic Cells (%) [4]: 27% and 33%
Population Normal (%) [4]: 95% and 100%
Population Pyknosed Nuclei (%) [4]: 13% and 15%
Population Tubulin-Different-Phenotype (%) [4]: 1% and 2%
Total Cell Count [4]: 257 and 118
Population Apoptotic (%) [5]: 88% and 93%
Population Fragmented Nuclei (%) [5]: 25% and 15%
Population Healthy Nuclei (%) [5]: 69% and 71%
Population Hoechst High Intensity Objects (%) [5]: 3%
Population Membrane Permeable-Phenotype (%) [5]: 5% and 7%
Population Mitochondria Different-Phenotype (%) [5]: 3%
Population Mitotic Cells (%) [5]: 11% and 6%
Population Normal (%) [5]: 96%
Population Pyknosed Nuclei (%) [5]: 5% and 13%
Population Tubulin-Different-Phenotype (%) [5]: 3% and 4%
Total Cell Count [5]: 338 and 259
Population Apoptotic (%) [6]: 74% and 68%
Population Fragmented Nuclei (%) [6]: 25% and 20%
Population Healthy Nuclei (%) [6]: 61% and 63%
Population Hoechst High Intensity Objects (%) [6]: 5% and 4%
Population Membrane Permeable-Phenotype (%) [6]: 5% and 13%
Population Mitochondria Different-Phenotype (%) [6]: 3% and 8%
Population Mitotic Cells (%) [6]: 25% and 32%
Population Normal (%) [6]: 94% and 95%
Population Pyknosed Nuclei (%) [6]: 12% and 16%
Population Tubulin-Different-Phenotype (%) [6]: 5% and 9%
Total Cell Count [6]: 352 and 160

— ChEMBL document CHEMBL5724801, “EUbOPEN Chemogenomics Library - Multiplex” (2024)
